According to ChEMBL document CHEMBL3085708, “Identification and profiling of 3,5-dimethyl-isoxazole-4-carboxylic acid [2-methyl-4-((2S,3'S)-2-methyl-[1,3']bipyrrolidinyl-1'-yl)phenyl] amide as histamine H(3) receptor antagonist for the treatment of depression” (Bioorg Med Chem Lett, 2013):

Assays:
[1] = Mutagenic activity in micronucleus (unknown origin) at 5 to 950 ug/mL in absence of human liver microsomes; format: toxicity
Procedure, shortened: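 In vitro micronucleus test; concentrations 5 to 950 µg/mL, run with and without metabolic activation by human liver microsomes.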

[2] = Toxicity in guinea pig heart assessed as decrease in ventricular contraction at 30 uM relative to control; format: tissue-based, Cavia porcellus, Cardiac ventricle
Heart = experiment: Toxicity in guinea pig heart assessed as effect on coronary pressure at 0.1 to 30 uM; format: tissue-based, Cavia porcellus
Mus musculus [3] = experiment: Toxicity in mouse assessed as appearance of tremor at 100 mg/kg, po; format: organism-based; parameters: dose 100 mg/kg, route oral; conditions: in vivo
Procedure, shortened: (§1)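 Acute oral group toxicity in mice: behavioural side effects scored (social interaction, motility, preconvulsant signs, convulsions, tremor) after single po doses of 30 and 100 mg/kg.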

Mus musculus [4] = experiment: Toxicity in mouse assessed as effect on convulsion at 30 mg/kg, po; format: organism-based; parameters: dose 30 mg/kg, route oral; conditions: in vivo; procedure, shortened: as §1
Mus musculus [5] = experiment: Toxicity in mouse assessed as effect on motility at 30 mg/kg, po; format: organism-based; parameters: dose 30 mg/kg, route oral; conditions: in vivo; procedure, shortened: as §1
Mus musculus [6] = experiment: Toxicity in mouse assessed as effect on social interaction at 30 mg/kg, po; format: organism-based; parameters: dose 30 mg/kg, route oral; conditions: in vivo; procedure, shortened: as §1
[7] = Ratio of AUC (0 to infinity) in brain to plasma in OF1 mouse at 2 mg/kg, iv; format: ADME, organism-based; parameters: dose 2 mg/kg, route intravenous; conditions: brain and plasma, read-out: Ratio AUC
[8] = Oral bioavailability in Sprague-Dawley rat at 10 mg/kg; format: ADME, organism-based; conditions: in vivo
Procedure, shortened: (§2)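 Male Sprague-Dawley rats dosed 2 mg/kg iv in saline (0.5 mg/mL) and 10 mg/kg po in 0.5% MC/0.2% Tween80 (1.0 mg/mL); plasma and brain concentrations followed.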

[9] = Elimination half life in Sprague-Dawley rat plasma at 10 mg/kg, po; format: ADME, organism-based; parameters: dose 10 mg/kg, route oral; conditions: read-out: beta t1/2 (converted)
Procedure, shortened: (§3)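 Single-dose PK; male OF1 mice and male Sprague-Dawley rats, 2 mg/kg iv and 10 mg/kg po. Mouse vehicles: iv 50% 1-methyl-2-pyrrolidinone in saline (1.0 mg/mL); po 5% DMSO/0.5% MC/0.2% Tween80 (1.0 mg/mL). Rat vehicles: iv saline (0.5 mg/mL); po 0.5% MC/0.2% Tween80 (1.0 mg/mL). Plasma and brain exposure read as AUC0-∞ and t1/2.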

[10] = Tmax in Sprague-Dawley rat plasma at 10 mg/kg, po; format: ADME, organism-based; parameters: dose 10 mg/kg, route oral; procedure, shortened: as §2
[11] = Cmax in Sprague-Dawley rat brain at 10 mg/kg, po; format: ADME, organism-based; parameters: dose 10 mg/kg, route oral
Procedure, shortened: (§4)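 Oral PK at 10 mg/kg po in male OF1 mice (vehicle 5% DMSO/0.5% MC/0.2% Tween80, 1.0 mg/mL) and male Sprague-Dawley rats (vehicle 0.5% MC/0.2% Tween80, 1.0 mg/mL). Cmax and tmax taken from plasma and brain concentration–time profiles.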

[12] = AUC (0 to infinity) in Sprague-Dawley rat brain at 10 mg/kg, po; format: ADME, organism-based; parameters: time infinity, dose 10 mg/kg, route oral; procedure, shortened: as §3
[13] = AUC (0 to infinity) in Sprague-Dawley rat plasma at 10 mg/kg, po; format: ADME, organism-based; parameters: time infinity, dose 10 mg/kg, route oral; procedure, shortened: as §3
[14] = Volume of distribution in Sprague-Dawley rat at 2 mg/kg, iv; format: ADME, organism-based; parameters: dose 2 mg/kg, route intravenous; conditions: in vivo; procedure, shortened: as §2
Rattus norvegicus = experiment: Plasma clearance in Sprague-Dawley rat at 2 mg/kg, iv; format: ADME, organism-based; parameters: dose 2 mg/kg, route intravenous; conditions: in vivo; procedure, shortened: as §2
[15] = Elimination half life in Sprague-Dawley rat brain at 2 mg/kg, iv; format: ADME, organism-based; parameters: dose 2 mg/kg, route intravenous; conditions: read-out: beta t1/2 (converted); procedure, shortened: as §3
[16] = Elimination half life in Sprague-Dawley rat plasma at 2 mg/kg, iv; format: ADME, organism-based; parameters: dose 2 mg/kg, route intravenous; conditions: read-out: beta t1/2 (converted); procedure, shortened: as §3
[17] = AUC (0 to infinity) in Sprague-Dawley rat brain at 2 mg/kg, iv; format: ADME, organism-based; parameters: time infinity, dose 2 mg/kg, route intravenous; procedure, shortened: as §3
[18] = AUC (0 to infinity) in Sprague-Dawley rat plasma at 2 mg/kg, iv; format: ADME, organism-based; parameters: time infinity, dose 2 mg/kg, route intravenous; procedure, shortened: as §3
[19] = Tmax in OF1 mouse brain at 10 mg/kg, po; format: ADME, organism-based; parameters: dose 10 mg/kg, route oral
Procedure, shortened: (§5)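 Male OF1 mice given 2 mg/kg iv (50% 1-methyl-2-pyrrolidinone in saline, 1.0 mg/mL) and 10 mg/kg po (5% DMSO/0.5% MC/0.2% Tween80, 1.0 mg/mL); plasma and brain exposure measured; B/P ratio from iv AUC.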

[20] = Tmax in OF1 mouse plasma at 10 mg/kg, po; format: ADME, organism-based; parameters: dose 10 mg/kg, route oral; procedure, shortened: as §5
[21] = Elimination half life in OF1 mouse plasma at 10 mg/kg, po; format: ADME, organism-based; parameters: dose 10 mg/kg, route oral; conditions: read-out: beta t1/2 (converted); procedure, shortened: as §3
[22] = Cmax in OF1 mouse brain at 10 mg/kg, po; format: ADME, organism-based; parameters: dose 10 mg/kg, route oral; procedure, shortened: as §4
[23] = Cmax in OF1 mouse plasma at 10 mg/kg, po; format: ADME, organism-based; parameters: dose 10 mg/kg, route oral; procedure, shortened: as §4
[24] = Volume of distribution in OF1 mouse at 2 mg/kg, iv; format: ADME, organism-based; parameters: dose 2 mg/kg, route intravenous; conditions: in vivo; procedure, shortened: as §5
Mus musculus [25] = experiment: Plasma clearance in OF1 mouse at 2 mg/kg, iv; format: ADME, organism-based; parameters: dose 2 mg/kg, route intravenous; conditions: in vivo; procedure, shortened: as §5
[26] = Elimination half life in OF1 mouse brain at 2 mg/kg, iv; format: ADME, organism-based; parameters: dose 2 mg/kg, route intravenous; conditions: read-out: beta t1/2 (converted); procedure, shortened: as §3
[27] = Elimination half life in OF1 mouse plasma at 2 mg/kg, iv; format: ADME, organism-based; parameters: dose 2 mg/kg, route intravenous; conditions: read-out: beta t1/2 (converted); procedure, shortened: as §3
Cytochrome P450 2C19 = Cytochrome P450 2C19 (Homo sapiens, UniProt P33261); experiment: Inhibition of CYP2C19 (unknown origin) after 4 hrs; format: ADME
Cytochrome P450 3A4 = Cytochrome P450 3A4 (Homo sapiens, UniProt P08684); experiment: Inhibition of CYP3A4 (unknown origin) after 4 hrs; format: ADME
[28] = Drug metabolism in dog plasma at 100 ng/ml after 4 hrs; format: ADME, cell-free, Canis lupus familiaris; conditions: read-out: Drug metabolism
Procedure, shortened: (§6)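 Compound spiked into blank plasma of human, mouse, rat, rabbit, macaque and dog at 100 ng/ml, then incubated in a 37 °C water bath for up to 4 h; percent metabolized reported.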

[29] = Drug metabolism in macaque plasma at 100 ng/ml after 4 hrs; format: ADME, cell-free; conditions: macaca, read-out: Drug metabolism; procedure, shortened: as §6
[30] = Drug metabolism in rabbit plasma at 100 ng/ml after 4 hrs; format: ADME, cell-free, Oryctolagus cuniculus; conditions: read-out: Drug metabolism; procedure, shortened: as §6
[31] = Drug metabolism in rat plasma at 100 ng/ml after 4 hrs; format: ADME, cell-free; conditions: read-out: Drug metabolism; procedure, shortened: as §6
[32] = Drug metabolism in mouse plasma at 100 ng/ml after 4 hrs; format: ADME, cell-free; conditions: read-out: Drug metabolism; procedure, shortened: as §6
[33] = Drug metabolism in guinea pig liver microsomes; format: ADME, Cavia porcellus, Microsome; conditions: read-out: Drug metabolism
[34] = Drug metabolism in dog liver microsomes; format: ADME, Canis lupus familiaris; conditions: read-out: Drug metabolism
[35] = Drug metabolism in macaque liver microsomes; format: ADME, Microsome; conditions: macaca, read-out: Drug metabolism
[36] = Drug metabolism in rabbit liver microsomes; format: ADME, Oryctolagus cuniculus, Microsome; conditions: read-out: Drug metabolism
[37] = Drug metabolism in rat liver microsomes; format: ADME; conditions: read-out: Drug metabolism
[38] = Drug metabolism in human liver microsomes; format: ADME; conditions: read-out: Drug metabolism
Homo sapiens = species: Homo sapiens; experiment: Inhibition of sigma-2 receptor (unknown origin) at 10 uM relative to control
[39] = biological target: Sigma non-opioid intracellular receptor 1 (Homo sapiens) (UniProt Q99720); experiment: Inhibition of sigma-1 receptor (unknown origin) at 10 uM relative to control
[40] = Solubility of the compound in form of crystalline free base in gastrointestinal tract simulated media; format: physicochemical
Histamine H3 receptor [41] = biological target: Histamine H3 receptor (Homo sapiens, UniProt Q9Y5N1); experiment: Inverse agonist activity at human histamine H3 receptor (445 amino acid residues) expressed in CHO cells by CRE-luciferase reporter gene assay; format: functional, cell-based
Histamine H3 receptor [42] = biological target: Histamine H3 receptor (Rattus norvegicus, UniProt Q9QYN8); experiment: Displacement of [3H]-methylhistamine from rat histamine H3 receptor (445 amino acid residues) transfected in human 293 cells after 1 hr by scintillation counting analysis; format: cell-based
[43] = Therapeutic index, ratio for toxicity in mouse to ratio for antidepression-like activity in rat; conditions: in vivo, read-out: TI

Chain of Cytochrome P450 2C19 (P33261 whole entry): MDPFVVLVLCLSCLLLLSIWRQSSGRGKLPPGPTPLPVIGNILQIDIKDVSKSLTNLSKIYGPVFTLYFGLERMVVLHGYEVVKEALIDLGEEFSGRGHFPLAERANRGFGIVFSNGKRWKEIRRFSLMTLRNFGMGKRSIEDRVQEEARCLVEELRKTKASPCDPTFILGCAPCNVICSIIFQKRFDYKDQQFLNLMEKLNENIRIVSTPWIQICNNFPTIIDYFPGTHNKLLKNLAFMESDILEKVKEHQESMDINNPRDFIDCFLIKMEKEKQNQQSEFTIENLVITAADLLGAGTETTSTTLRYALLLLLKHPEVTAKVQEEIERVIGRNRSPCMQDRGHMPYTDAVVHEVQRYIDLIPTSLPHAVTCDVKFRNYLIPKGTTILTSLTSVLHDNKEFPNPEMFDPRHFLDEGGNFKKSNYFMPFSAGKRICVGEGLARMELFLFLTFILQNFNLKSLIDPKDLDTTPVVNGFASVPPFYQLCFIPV
Chain of Histamine H3 receptor (Homo sapiens, UniProt Q9Y5N1) (Q9Y5N1 whole entry): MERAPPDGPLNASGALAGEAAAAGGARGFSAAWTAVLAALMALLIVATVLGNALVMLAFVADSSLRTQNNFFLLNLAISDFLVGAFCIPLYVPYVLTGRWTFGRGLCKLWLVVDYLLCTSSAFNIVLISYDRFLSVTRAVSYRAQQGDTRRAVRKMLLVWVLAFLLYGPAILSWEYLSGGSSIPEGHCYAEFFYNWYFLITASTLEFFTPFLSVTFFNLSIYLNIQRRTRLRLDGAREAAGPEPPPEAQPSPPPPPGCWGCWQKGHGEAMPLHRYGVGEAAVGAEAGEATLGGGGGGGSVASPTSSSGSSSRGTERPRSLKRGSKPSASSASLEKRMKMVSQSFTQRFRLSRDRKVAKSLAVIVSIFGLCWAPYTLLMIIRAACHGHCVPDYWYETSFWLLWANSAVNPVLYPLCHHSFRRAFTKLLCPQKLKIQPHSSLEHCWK
Chain of Histamine H3 receptor (Rattus norvegicus, UniProt Q9QYN8) (Q9QYN8 whole entry): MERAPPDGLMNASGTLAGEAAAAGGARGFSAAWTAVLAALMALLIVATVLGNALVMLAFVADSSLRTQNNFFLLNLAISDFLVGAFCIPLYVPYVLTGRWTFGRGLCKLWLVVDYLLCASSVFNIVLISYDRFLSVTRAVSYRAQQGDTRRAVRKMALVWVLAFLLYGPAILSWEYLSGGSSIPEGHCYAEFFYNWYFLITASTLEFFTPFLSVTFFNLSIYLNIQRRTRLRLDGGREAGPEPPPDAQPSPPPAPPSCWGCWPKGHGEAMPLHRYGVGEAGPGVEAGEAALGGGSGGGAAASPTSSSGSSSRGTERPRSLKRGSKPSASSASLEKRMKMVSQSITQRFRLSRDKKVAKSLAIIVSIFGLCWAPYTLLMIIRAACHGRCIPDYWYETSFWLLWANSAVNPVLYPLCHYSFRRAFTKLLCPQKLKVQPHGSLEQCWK
Chain of Cytochrome P450 3A4 (P08684 whole entry): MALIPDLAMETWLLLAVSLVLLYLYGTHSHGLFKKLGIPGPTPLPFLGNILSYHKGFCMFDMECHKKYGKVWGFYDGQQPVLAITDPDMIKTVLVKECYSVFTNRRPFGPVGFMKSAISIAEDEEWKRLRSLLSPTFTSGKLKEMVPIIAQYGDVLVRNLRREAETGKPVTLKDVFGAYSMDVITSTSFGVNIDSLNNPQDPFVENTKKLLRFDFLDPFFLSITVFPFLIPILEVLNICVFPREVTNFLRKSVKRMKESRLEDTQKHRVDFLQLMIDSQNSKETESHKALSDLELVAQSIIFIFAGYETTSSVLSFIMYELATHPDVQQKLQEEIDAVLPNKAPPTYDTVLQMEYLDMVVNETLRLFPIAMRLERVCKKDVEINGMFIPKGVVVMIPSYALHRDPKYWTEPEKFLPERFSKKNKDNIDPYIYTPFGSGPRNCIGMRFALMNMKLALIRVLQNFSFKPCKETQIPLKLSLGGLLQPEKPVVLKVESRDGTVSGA
Chain of Sigma non-opioid intracellular receptor 1 (Homo sapiens) (Q99720 whole entry): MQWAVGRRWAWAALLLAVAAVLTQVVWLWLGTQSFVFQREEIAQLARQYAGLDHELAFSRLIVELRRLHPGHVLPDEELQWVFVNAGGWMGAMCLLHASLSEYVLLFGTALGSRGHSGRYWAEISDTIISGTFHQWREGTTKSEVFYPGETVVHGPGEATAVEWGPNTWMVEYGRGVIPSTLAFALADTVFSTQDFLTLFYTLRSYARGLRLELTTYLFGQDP

## Cc1cc(N2CC[C@H](N3CCC[C@@H]3C)C2)ccc1NC(=O)c1c(C)noc1C
[1]
  Activity: Non-toxic
[2]
  inhibition at 30 µM: 33%
Heart
  Activity: Non-toxic
Mus musculus [3]
  Activity: Toxic
Mus musculus [4]
  Activity: Non-toxic
Mus musculus [5]
  Activity: Non-toxic
Mus musculus [6]
  Activity: Non-toxic
[7]
  Kp: 1.6
[8]
  bioavailability: 56%
[9]
  half-life: 468 min
[10]
  Tmax: 30 min
[11]
  Cmax: 599 ng/mL
[12]
  AUC(0-inf): 3400 ng·h/mL
[13]
  AUC(0-inf): 3150 ng·h/mL
[14]
  Vd: 2.8 L/kg
Rattus norvegicus
  clearance: 30 mL/min/kg
[15]
  half-life: 108 min
[16]
  half-life: 72 min
[17]
  AUC(0-inf): 1200 ng·h/mL
[18]
  AUC(0-inf): 1100 ng·h/mL
[19]
  Tmax: 10.2 min
[20]
  Tmax: 10.2 min
[21]
  half-life: 108 min
[22]
  Cmax: 2620 ng/mL
[23]
  Cmax: 1680 ng/mL
[24]
  Vd: 1.7 L/kg
Mus musculus [25]
  clearance: 50 mL/min/kg
[26]
  half-life: 55.8 min
[27]
  half-life: 39 min
Cytochrome P450 2C19
  IC50: > 100000 nM
Cytochrome P450 3A4
  IC50: > 100000 nM
[28]
  metabolised at 4 h, 100 ng/ml: < 5%
[29]
  metabolised at 4 h, 100 ng/ml: < 5%
[30]
  metabolised at 4 h, 100 ng/ml: < 5%
[31]
  metabolised at 4 h, 100 ng/ml: < 5%
[32]
  metabolised at 4 h, 100 ng/ml: < 5%
[33]
  metabolised: 35%
[34]
  metabolised: < 5%
[35]
  metabolised: < 5%
[36]
  metabolised: < 5%
[37]
  metabolised: < 5%
[38]
  metabolised: < 5%
Homo sapiens
  inhibition: 73%
[39]
  inhibition: 73%
[40]
  solubility: > 2000 µg/mL
Histamine H3 receptor [41]
  EC50: 0.7 nM
Histamine H3 receptor [42]
  Ki: 0.9 nM
[43]
  selectivity ratio: 3
